Key:
Influenza A virus [1] = assay: Antiviral activity against Influenza A virus A/Virginia/ATCC3/2009(H1N1pdm) infected in MDCK cells after 3 days by MTS assay; assay type: functional, organism-based, Influenza A virus (A/Virginia/03/2009(H1N1)); conditions: 72 h
Summary of the method: (§1)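 Semi-confluent MDCK cells were infected at an MOI of 0.0004 PFU/cell in Ultra-MDCK infection medium with 2 μg/mL TPCK-trypsin, together with compounds. After 3 days at 35 °C, CPE was scored by microscopy and confirmed by MTS formazan viability. EC50 is the concentration giving 50% inhibition of virus-induced CPE. Values are means of two to five independent tests.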

Influenza A virus [2] = assay: Antiviral activity against Influenza A virus A/PR/8/34(H1N1) infected in MDCK cells after 3 days by MTS assay; assay type: functional, organism-based, A/Puerto Rico/8/1934(H1N1); conditions: Influenza A virus, A/Puerto Rico/8/1934(H1N1), MDCK, 72 h; summary of the method: as §1
Influenza B virus [3] = assay: Antiviral activity against Influenza B virus B/HK/05/72 infected in MDCK cells after 3 days by MTS assay; assay type: functional, organism-based; conditions: B/Hong Kong/05/1972, MDCK, 72 h; summary of the method: as §1
Influenza B virus [4] = assay: Antiviral activity against Influenza B virus B/HK/05/72 infected in MDCK cells assessed as reduction in virus-induced cytopathic effect after 3 days by microscopic method; assay type: functional, organism-based; conditions: B/Hong Kong/05/1972, MDCK, 72 h; summary of the method: as §1
[5] = Cytotoxicity against MDCK cells assessed as alteration in cell morphology after 3 days by microscopic method; assay type: cell-based, Canis lupus familiaris; conditions: dog
Summary of the method: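 Mock-infected MDCK cells were treated with compounds in parallel with the antiviral assay, 3 days at 35 °C. MCC is the concentration causing minimal change in cell morphology by microscopy. CC50 is the 50% cytotoxic concentration by MTS formazan viability assay.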

H3N2 subtype [6] = assay: Antiviral activity against Influenza A virus A/HK/7/87(H3N2) infected in MDCK cells after 3 days by MTS assay; assay type: functional, organism-based; conditions: A/Hong Kong/7/1987(H3N2), 72 h; summary of the method: as §1
Influenza A virus [7] = assay: Antiviral activity against Influenza A virus A/PR/8/34(H1N1) infected in MDCK cells assessed as reduction in virus-induced cytopathic effect after 3 days by microscopic method; assay type: functional, organism-based, A/Puerto Rico/8/1934(H1N1); conditions: Influenza A virus, A/Puerto Rico/8/1934(H1N1), MDCK, 72 h; summary of the method: as §1
H3N2 subtype [8] = assay: Antiviral activity against Influenza A virus A/HK/7/87(H3N2) infected in MDCK cells assessed as reduction in virus-induced cytopathic effect after 3 days by microscopic method; assay type: functional, organism-based; conditions: A/Hong Kong/7/1987(H3N2), 72 h; summary of the method: as §1
[9] = Cytotoxicity against MDCK cells assessed as reduction in cell viability after 3 days by MTS assay; assay type: cell-based, Canis lupus familiaris; conditions: dog, MDCK cells
Influenza A virus [10] = assay: Antiviral activity against Influenza A virus A/Virginia/ATCC3/2009(H1N1pdm) infected in MDCK cells assessed as reduction in virus-induced cytopathic effect after 3 days by microscopic method; assay type: functional, organism-based, Influenza A virus (A/Virginia/03/2009(H1N1)); conditions: 72 h; summary of the method: as §1

| SMILES | EC50 (Influenza A virus [1]) [µM] | EC50 (Influenza A virus [2]) [µM] | EC50 (Influenza B virus [3]) [µM] | EC50 (Influenza B virus [4]) [µM] | MCC at 72 h [5] [µM] | EC50 (H3N2 subtype [6]) [µM] | EC50 (Influenza A virus [7]) [µM] | EC50 (H3N2 subtype [8]) [µM] | CC50 at 72 h [9] [µM] | EC50 (Influenza A virus [10]) [µM] |
| --- | --- | --- | --- | --- | --- | --- | --- | --- | --- | --- |
| CC(=O)N[C@H]1[C@H](O[C@@H]2c3ccc(c(Cl)c3)Oc3cc4cc(c3O)Oc3ccc(cc3Cl)C[C@H]3NC(=O)[C@H](n5cc(COc6ccccc6)nn5)c5ccc(O)c(c5)Oc5cc(O)cc(c5)[C@H](NC3=O)C(=O)N[C@H]4C(O)N[C@H]3C(=O)N[C@H]2C(=O)N[C@@H](C(=O)O)c2cc(O)cc(O)c2-c2cc3ccc2O)O[C@H](CO)[C@@H](O)[C@@H]1O (stereo not given in full) | > 100 | > 100 | > 100 | > 100 | ≥ 20 | 11 | > 100 | 11 | 41 | > 100 |
| CCCCCCOCc1cn([C@H]2C(=O)N[C@@H]3Cc4ccc(c(Cl)c4)Oc4cc5cc(c4O)Oc4ccc(cc4Cl)[C@@H](O[C@@H]4O[C@H](CO)[C@@H](O)[C@H](O)[C@H]4NC(C)=O)[C@H]4NC(=O)[C@H](NC(O)[C@@H]5NC(=O)[C@@H](NC3=O)c3cc(O)cc(c3)Oc3cc2ccc3O)c2ccc(O)c(c2)-c2c(O)cc(O)cc2[C@H](C(=O)O)NC4=O)nn1 (stereo not given in full) | > 100 | > 100 | 11 | 17 | ≥ 20 | 13 | > 100 | 15 | 53 | > 100 |
| CC(=O)N[C@H]1[C@H](O[C@@H]2c3ccc(c(Cl)c3)Oc3cc4cc(c3O)Oc3ccc(cc3Cl)C[C@H]3NC(=O)[C@H](n5cc(COC[C@H]6O[C@@H]7OC(C)(C)O[C@@H]7[C@H]7OC(C)(C)O[C@H]76)nn5)c5ccc(O)c(c5)Oc5cc(O)cc(c5)[C@H](NC3=O)C(=O)N[C@H]4C(O)N[C@H]3C(=O)N[C@H]2C(=O)N[C@@H](C(=O)O)c2cc(O)cc(O)c2-c2cc3ccc2O)O[C@H](CO)[C@@H](O)[C@@H]1O (stereo not given in full) | 43 | 47 | 29 | 39 | ≥ 100 | 24 | 52 | 39 | > 100 | 45 |
| CCCCCCCCCCOCc1cn([C@H]2C(=O)N[C@@H]3Cc4ccc(c(Cl)c4)Oc4cc5cc(c4O)Oc4ccc(cc4Cl)[C@@H](O[C@@H]4O[C@H](CO)[C@@H](O)[C@H](O)[C@H]4NC(C)=O)[C@H]4NC(=O)[C@H](NC(O)[C@@H]5NC(=O)[C@@H](NC3=O)c3cc(O)cc(c3)Oc3cc2ccc3O)c2ccc(O)c(c2)-c2c(O)cc(O)cc2[C@H](C(=O)O)NC4=O)nn1 (stereo not given in full) | > 100 | > 100 | > 100 | > 100 | 4 | > 100 | > 100 | > 100 | 3.7 | > 100 |
| CC(=O)N[C@H]1[C@H](O[C@@H]2c3ccc(c(Cl)c3)Oc3cc4cc(c3O)Oc3ccc(cc3Cl)C[C@H]3NC(=O)[C@H](n5cc(COc6cccc7ccccc67)nn5)c5ccc(O)c(c5)Oc5cc(O)cc(c5)[C@H](NC3=O)C(=O)N[C@H]4C(O)N[C@H]3C(=O)N[C@H]2C(=O)N[C@@H](C(=O)O)c2cc(O)cc(O)c2-c2cc3ccc2O)O[C@H](CO)[C@@H](O)[C@@H]1O (stereo not given in full) | 4.4 | 11 | 6.6 | 15 | 20 | 8 | 11 | 15 | 47 | 11 |

From ChEMBL document CHEMBL4270630
